# Measured values published in ChEMBL document CHEMBL3407418, “Fragment-based drug discovery of 2-thiazolidinones as BRD4 inhibitors: 2. Structure-based optimization” (J Med Chem, 2015).
# pIC50: −log10 of the molar value.
# How the values were obtained:
# [1] = target: Bromodomain-containing protein 4 (Homo sapiens, UniProt O60885); assay: Inhibition of BRD4(1) (unknown origin) incubated for 4 hrs by (+)-JQ1 fluorescent ligand based fluorescence anisotrophy
# [2] = tested on: HT-29; assay: Growth inhibition of human HT-29 cells after 72 hrs by SRB assay; type: functional, cell-based; conditions: HT-29, 72 h
# How it was run: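 HT-29 cells are grown in McCoy's 5A with 10% FBS at 37 °C, 5% CO2. DMSO stocks (0.01 mol/L) are diluted in normal saline just before use. Cells are treated in triplicate with gradient concentrations for 72 h at 37 °C.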
# [3] = Growth inhibition of human MM1S cells after 72 hrs by CellTiter-Glo luminescent cell viability assay; conditions: MM1.S
# [4] = tested on: MV4-11; assay: Growth inhibition of human MV4-11 cells after 72 hrs by CellTiter-Glo luminescent cell viability assay; conditions: MV4-11, 72 h
Compound,pIC50 [1],pIC50 [2],pIC50 [3],pIC50 [4]
O=c1[nH]c(-c2cccc(S(=O)(=O)NC3CCCCC3)c2)cs1,5.69,–,–,–
Nc1ccc(NS(=O)(=O)c2cccc(-c3csc(=O)[nH]3)c2)cc1,5.08,–,–,–
O=c1[nH]c(-c2cccc(S(=O)(=O)NCc3ccccc3)c2)cs1,< 5.00,–,–,–
O=c1[nH]c(-c2cccc(S(=O)(=O)NCCc3cccs3)c2)cs1,< 5.00,–,–,–
O=c1[nH]c(-c2cccc(S(=O)(=O)NCC3CCCO3)c2)cs1 (stereo unspecified),5.03,–,–,–

# Stronger by pIC50 [1], values ahead:
pIC50 [1],pIC50 [2],pIC50 [3],pIC50 [4],Compound
5.85,–,–,–,O=c1[nH]c(-c2cccc(S(=O)(=O)NC3CCCC3)c2)cs1
6.03,4.63,–,–,CCCC(=O)Nc1cc(-c2csc(=O)[nH]2)cc(S(=O)(=O)NC2CCCC2)c1C
6.10,4.70,5.39,6.22,Cc1c(NC(=O)c2cccs2)cc(-c2csc(=O)[nH]2)cc1S(=O)(=O)NC1CCCC1
6.30,4.45,–,–,O=c1[nH]c(-c2ccc(F)c(S(=O)(=O)NC3CCCC3)c2)cs1
6.40,4.61,5.64,6.17,COCC(=O)Nc1ccc(-c2csc(=O)[nH]2)cc1S(=O)(=O)NC1CCCC1
6.66,4.55,5.76,6.35,Cc1c(NC(=O)C2CC2)cc(-c2csc(=O)[nH]2)cc1S(=O)(=O)NC1CCCC1
6.77,4.86,5.60,6.10,CCCC(=O)Nc1cc(-c2csc(=O)[nH]2)cc(S(=O)(=O)NC2CCCC2)c1
